Experimental findings from ChEMBL document CHEMBL2440088, “A synthetic compound, 4-acetyl-3-methyl-6-(3,4,5-trimethoxyphenyl)pyrano[3,4-c]pyran-1,8-dione, ameliorates ovalbumin-induced asthma” (Bioorg Med Chem, 2013) are described below.

SMILES strings stand for the structures. Calls of active or inactive are those of the source. No cut-off for these calls is given here.

Data set [1] has as its system Mus musculus. Nature of the data set: Antiinflammatory activity in ovalbumin-sensitized Balb/c mouse asthma model model assessed as reduction of eosinophils, neutrophils, lymphocytes, and macrophages level in BAL fluid at 1 mg/kg, po. Type of data set: functional, organism-based. Also noted: dose 1 mg/kg. The gist of the method: (§1)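 Male Balb/c mice, 6 weeks old and 20-25 g, n = 6 per group, were sensitized ip on days 0 and 14 with 100 μg OVA precipitated with 20 mg aluminum hydroxide in 200 μl PBS. They were challenged intranasally with 1% OVA in 50 μl PBS on days 15, 17, 19, 21, 23 and 25, and sacrificed on day 27.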

Data set [2] concerns Mus musculus. As to the kind of experiment: Antiinflammatory activity in ovalbumin-sensitized Balb/c mouse asthma model model assessed as reduction in methacholine-induced airway hyperresponsiveness at 1 mg/kg, po. Type of data set: functional, organism-based. Also noted: dose 1 mg/kg. An outline of the steps: (§2)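 AHR was read in OVA-sensitized/challenged Balb/c mice (n = 6 per group) 24 h after the final allergen challenge, by barometric whole-body plethysmography. A 3 min baseline came first, then inhalation of methacholine at 50 or 100 mg ml⁻¹, with the read-out as enhanced pause (Penh).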

Data set [3] deals with Mus musculus. As to the kind of experiment: Antiinflammatory activity in ovalbumin-sensitized Balb/c mouse asthma model model assessed as reduction of goblet cell hyperplasia in lungs at 1 mg/kg, po by PAS staining. It counts as functional, organism-based. Set-up: dose 1 mg/kg. An outline of the steps: as §1
Data set [4] concerns the target Transcription factor p65 (Homo sapiens) (UniProt Q04206). Nature of the data set: Inhibition of TNFalpha/IL4/IL1-beta-induced NFkappaB p65 nuclear translocation in human A549 cells at 50 uM after 15 mins by Western blotting analysis. Type of data set: cell-based. Particulars: in the assay text read “after 1 hr” for “after 15 mins”. The gist of the method:
(§3)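 Nuclear extracts were western blotted for p65 or phospho-STAT6, with bands normalized to PCNA by densitometry over three experiments.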

Data set [5] has as its system Mus musculus. As to the kind of experiment: Antiinflammatory activity in ovalbumin-sensitized Balb/c mouse asthma model model assessed as reduction of airway smooth muscle thickness in lungs at 10 mg/kg, ip by IHC staining. Also noted: dose 10 mg/kg. Type of data set: functional, organism-based. Particulars: Muscle tissue. The gist of the method:
as §1

For data set [6], the system named is Mus musculus. As to the kind of experiment: Antiinflammatory activity in ovalbumin-sensitized Balb/c mouse asthma model model assessed as reduction in IgE level in serum at 10 mg/kg, ip after 48 hrs of last dose by ELISA. Type of data set: functional, organism-based. Set-up: dose 10 mg/kg. The gist of the method:
as §1
(In general: In an ELISA, binding on a coated surface is turned into a signal by an enzyme label.)

The target in data set [7] is T1, Signal transducer and activator of transcription 6 (Homo sapiens) (UniProt P42226).
T1 sequence (whole entry): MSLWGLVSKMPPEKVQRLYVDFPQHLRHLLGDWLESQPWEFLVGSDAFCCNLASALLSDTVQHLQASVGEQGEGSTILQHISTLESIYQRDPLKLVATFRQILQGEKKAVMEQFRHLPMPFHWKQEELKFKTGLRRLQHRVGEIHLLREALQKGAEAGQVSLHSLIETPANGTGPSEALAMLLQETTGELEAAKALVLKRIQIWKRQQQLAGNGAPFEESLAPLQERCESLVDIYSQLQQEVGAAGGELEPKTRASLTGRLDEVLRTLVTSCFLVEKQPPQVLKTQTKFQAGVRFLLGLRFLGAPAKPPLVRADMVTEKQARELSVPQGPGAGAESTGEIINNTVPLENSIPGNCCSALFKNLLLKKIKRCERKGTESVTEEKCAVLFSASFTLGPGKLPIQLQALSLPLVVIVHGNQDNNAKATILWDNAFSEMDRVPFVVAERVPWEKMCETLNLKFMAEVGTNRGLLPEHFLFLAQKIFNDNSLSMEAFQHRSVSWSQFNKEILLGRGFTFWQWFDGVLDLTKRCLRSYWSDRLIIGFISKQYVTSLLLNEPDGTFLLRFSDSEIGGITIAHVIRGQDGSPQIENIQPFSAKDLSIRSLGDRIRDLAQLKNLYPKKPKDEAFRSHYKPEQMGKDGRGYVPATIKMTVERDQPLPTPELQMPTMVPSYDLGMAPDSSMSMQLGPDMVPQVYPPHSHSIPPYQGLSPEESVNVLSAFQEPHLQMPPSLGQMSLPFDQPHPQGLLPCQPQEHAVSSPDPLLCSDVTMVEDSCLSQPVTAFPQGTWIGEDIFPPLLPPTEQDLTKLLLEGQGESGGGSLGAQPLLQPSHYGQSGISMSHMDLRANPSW
Nature of the data set: Inhibition of TNFalpha/IL4/IL1-beta-induced STAT6 phosphorylation in human A549 cells at 50 uM after 15 mins by Western blotting analysis. Type of data set: cell-based. The following applies: in the assay text read “after 1 hr” for “after 15 mins”. The gist of the method:
as §3
Background: A western blot detects proteins with antibodies after separation by electrophoresis.

For data set [8], the system named is Mus musculus. As to the kind of experiment: Antiinflammatory activity in ovalbumin-sensitized Balb/c mouse asthma model model assessed as reduction of goblet cell hyperplasia in lungs at 10 mg/kg, ip by PAS staining. Set-up: dose 10 mg/kg. It counts as functional, organism-based. An outline of the steps: as §1
The test system of data set [9] is Mus musculus. As to the kind of experiment: Antiinflammatory activity in ovalbumin-sensitized Balb/c mouse asthma model model assessed as reduction of eosinophils infiltration in lungs at 10 mg/kg, ip by hematoxylin and eosin staining. It counts as functional, organism-based. Also noted: dose 10 mg/kg. An outline of the steps: as §1
For data set [10], the system named is Mus musculus. Nature of the data set: Antiinflammatory activity in ovalbumin-sensitized Balb/c mouse asthma model model assessed as reduction in methacholine-induced airway hyperresponsiveness at 10 mg/kg, ip. It counts as functional, organism-based. Also noted: dose 10 mg/kg. The gist of the method: as §2
The subject of data set [11] is Mus musculus. Nature of the data set: Antiinflammatory activity in ovalbumin-sensitized Balb/c mouse asthma model model assessed as reduction of eosinophils, neutrophils, lymphocytes, and macrophages level in BAL fluid at 10 mg/kg, ip. It counts as functional, organism-based. Set-up: dose 10 mg/kg. An outline of the steps:
as §1

The test system of data set [12] is A549. Nature of the data set: Cytotoxicity against human A549 cells assessed as cell viability at 50 uM after 24 hrs by MTS assay. It counts as cell-based. Particulars: a549, 24 h. An outline of the steps:
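A549 cells were seeded at 2×10⁴ cells per well and grown 24 h at 37 °C, then exposed to 0, 5, 10 or 50 μM for 24 h. MTS reagent was added for a further 4 h and absorbance read at 490 nm; assays were run in triplicate.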
Background: Tetrazolium dyes change colour on reduction, which living cells bring about.

Data set [13] deals with A549. As to the kind of experiment: Inhibition of TNFalpha/IL4/IL1-beta-induced CCL11 secretion in human A549 cells at 5 uM treated 1 hr before TNFalpha/IL4/IL1-beta stimulation measured after 24 hrs by ELISA. Type of data set: functional. An outline of the steps:
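Confluent A549 cells were held in serum-free RPMI for 24 h, pretreated 1 h with 0-50 μM, then stimulated with IL-1β (10 ng ml⁻¹), TNF-α (100 ng ml⁻¹) and IL-4 (100 ng ml⁻¹) for 24 h. Eotaxin in the supernatant was measured by ELISA; three independent experiments were run.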

Sequence of Transcription factor p65 (Homo sapiens) (Q04206 whole entry): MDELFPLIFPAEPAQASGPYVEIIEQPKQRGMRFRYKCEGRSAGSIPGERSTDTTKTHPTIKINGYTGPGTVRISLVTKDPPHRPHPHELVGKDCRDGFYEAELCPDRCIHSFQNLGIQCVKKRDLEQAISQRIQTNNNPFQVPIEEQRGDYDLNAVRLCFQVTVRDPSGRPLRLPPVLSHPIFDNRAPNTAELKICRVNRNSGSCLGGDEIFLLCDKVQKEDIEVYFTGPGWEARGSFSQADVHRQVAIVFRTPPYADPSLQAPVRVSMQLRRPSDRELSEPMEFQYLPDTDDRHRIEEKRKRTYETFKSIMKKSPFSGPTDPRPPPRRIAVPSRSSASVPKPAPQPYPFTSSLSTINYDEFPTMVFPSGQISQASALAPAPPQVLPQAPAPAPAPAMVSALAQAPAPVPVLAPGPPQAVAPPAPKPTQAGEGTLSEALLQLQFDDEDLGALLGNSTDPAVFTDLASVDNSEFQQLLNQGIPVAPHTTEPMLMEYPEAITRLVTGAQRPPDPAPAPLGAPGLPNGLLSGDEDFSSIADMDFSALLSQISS

For the molecule `C[C@@H]1C[C@H]2[C@@H]3CCC4=CC(=O)C=C[C@]4(C)[C@@]3(F)[C@@H](O)C[C@]2(C)[C@@]1(O)C(=O)CO`, the result in data set [1], in data set [2] and in data set [3] was Active.
In the case of `COc1cc(-c2cc3c(C(C)=O)c(C)oc(=O)c3c(=O)o2)cc(OC)c1OC`, the inhibition – broadly, the percentage by which the read-out fell short of the control – in data set [4] is “inactive”. The result in [5], in data set [6], in [8], in data set [9], in [10] and in data set [11] was Active. Moreover, in data set [7], the inhibition entry is “Active”. In addition, the Activity result in data set [12] was “Non-toxic”. For the same molecule, testing at 5 µM in data set [13] gave an inhibition of 75%.
